Series [1] relates to Mus musculus. The experiment in a line: Effect of central administration on whole mouse brain homovanillic acid (HAV) level after 1 hr. It is filed as functional, organism-based. Summed up: (§1)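 Adult male outbred Hsd:ICR mice (25-35 g) under light ether anesthesia received a single 25 or 30 µg (free base) intracranial dose near the left lateral ventricle. Vehicle was 5 µL isotonic saline with 1.0 mg/mL ascorbate, and controls got vehicle alone. Mice were killed by focused microwave (250 ms, 7.0 kW) at 1 h, 1 day or 1 week. Brains were homogenized, spun at 50 000g (4 °C, 1 h) and filtered. Amines and metabolites were measured by LCEC as % of control ± sem, n = 11-18.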

Series [2] deals with Mus musculus. Briefly: Effect of central administration on whole mouse brain 5-hydroxytryptamine (5-HT) level after 1 week. It counts as functional, organism-based. Summed up:
as §1

The test system of series [3] is Mus musculus. The experiment in a line: Effect of central administration on whole mouse brain choline (Ch) level after 1 hr. It is filed as functional, organism-based. The procedure, abridged:
(§2)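 The dosing, vehicle, controls, microwave sacrifice, timepoints and brain processing were the same as for the amine lines. Whole mouse brain ACh and choline were measured by LCEC on 20 µL aliquots of the filtered 50 000g supernate, which had been stored at -80 °C. Values are % of vehicle controls ± sem, n = 11-18 per group.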

Series [4] has as its system Mus musculus. The experiment in a line: Effect of central administration on whole mouse brain 3,4-di hydroxyphenylacetic acid (DOPAC)level after 1 week. It is filed as functional, organism-based. Summed up:
as §1

Series [5] relates to Mus musculus. Briefly: Effect of central administration on whole mouse brain dopamine (DA) level after 1 week. It is filed as functional, organism-based. Summed up:
as §1

Series [6] deals with Mus musculus. Briefly: Effect of central administration on whole mouse brain norepinephrine (NE) level after 1 day. It is filed as functional, organism-based. Summed up:
as §1

For series [7], the system named is Mus musculus. The experiment in a line: Effect of central administration on whole mouse brain 5-hydroxyindole-3-acetic acid(5-HIAA)level after 1 week. It counts as functional, organism-based. Summed up: as §1
Series [8] has as its system Mus musculus. Briefly: Effect of central administration on whole mouse brain norepinephrine (NE) level after 1 hr. It counts as functional, organism-based. Summed up:
as §1

Series [9] has as its system Mus musculus. Briefly: Effect of central administration on whole mouse brain acetylcholine (ACh) level after 1 week. It is filed as functional, organism-based. Summed up:
as §2

Series [10] relates to Mus musculus. The experiment in a line: Effect of central administration on whole mouse brain 5-hydroxytryptamine (5-HT) level after 1 day. It counts as functional, organism-based. Summed up:
as §1

The subject of series [11] is Mus musculus. Briefly: Weight which caused death of 50% of the treated animals within 1 hr following drug administration. It is filed as ADME, organism-based. Conditions: in vivo. Summed up:
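Adult male outbred Hsd:ICR albino mice, 25-35 g, given compound (dose as free base) intracranially near the left lateral ventricle under light ether anesthesia, in 5 µL isotonic saline containing 1.0 mg/mL ascorbic acid. Deaths within 1 h were scored, and LD50 (injected weight) was derived by Dixon's statistical method, reported as mean ± standard deviation on a log microgram scale.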

The test system of series [12] is Mus musculus. Briefly: Effect of central administration on whole mouse brain norepinephrine (NE) level after 1 week. It counts as functional, organism-based. Summed up:
as §1

Series [13] relates to Mus musculus. The experiment in a line: Effect of central administration on whole mouse brain homovanillic acid (HAV) level after 1 week. It is filed as functional, organism-based. The procedure, abridged:
as §1

The subject of series [14] is Mus musculus. Briefly: Effect of central administration on whole mouse brain 5-hydroxyindole-3-acetic acid(5-HIAA)level after 1 day. It counts as functional, organism-based. The procedure, abridged:
as §1

In series [15] the test system is Mus musculus. Briefly: Effect of central administration on whole mouse brain acetylcholine (ACh) level after 1 day. It is filed as functional, organism-based. The procedure, abridged: as §2
Series [16] deals with Mus musculus. The experiment in a line: Effect of central administration on whole mouse brain dopamine (DA) level after 1 hr. It counts as functional, organism-based. Summed up:
as §1

In series [17] the test system is Mus musculus. The experiment in a line: Effect of central administration on whole mouse brain choline (Ch) level after 1 week. It is filed as functional, organism-based. The procedure, abridged:
as §2

Series [18] relates to Mus musculus. Briefly: Effect of central administration on whole mouse brain 3,4-di hydroxyphenylacetic acid (DOPAC) level after 1 day. It is filed as functional, organism-based. Summed up:
as §1

Series [19] has as its system Mus musculus. The experiment in a line: Effect of central administration on whole mouse brain choline (Ch) level after 1 day. It is filed as functional, organism-based. The procedure, abridged:
as §2

In series [20] the test system is Mus musculus. Briefly: Effect of central administration on whole mouse brain 5-HT (5-HT) after 1 hr. It is filed as functional, organism-based. Summed up: as §1
Series [21] relates to Mus musculus. The experiment in a line: Effect of central administration on whole mouse brain dopamine (DA) level after 1 day. It is filed as functional, organism-based. Summed up:
as §1

In series [22] the test system is Mus musculus. The experiment in a line: Effect of central administration on whole mouse brain acetylcholine (ACh) level after 1 hr. It counts as functional, organism-based. Summed up:
as §2

Series [23] concerns Mus musculus. The experiment in a line: Effect of central administration on whole mouse brain 5-hydroxyindole-3-acetic acid(5-HIAA)level after 1 hr. It counts as functional, organism-based. Summed up: as §1
Series [24] deals with Mus musculus. The experiment in a line: Effect of central administration on whole mouse brain 3,4-di hydroxyphenylacetic acid (DOPAC) level after 1 hr. It is filed as functional, organism-based. Summed up: as §1
Series [25] deals with Mus musculus. The experiment in a line: Effect of central administration on whole mouse brain homovanillic acid (HAV) level after 1 day. It counts as functional, organism-based. The procedure, abridged: as §1
Series [26] relates to Mus musculus. The experiment in a line: Effect of central administration on whole mouse brain 5-hydroxytryptamine (5-HT) after 1 day. It is filed as functional, organism-based. Summed up: as §1
The test system of series [27] is Mus musculus. The experiment in a line: Effect of central administration on whole mouse brain 5-hydroxyindole-3-acetic acid (5-HIAA) level after 1 hr. It is filed as functional, organism-based. The procedure, abridged:
as §1

Series [28] deals with Mus musculus. Briefly: Effect of central administration on whole mouse brain 5-HT (5-HT) after 1 week. It counts as functional, organism-based. Summed up: as §1
Series [29] deals with Mus musculus. Briefly: Effect of central administration on whole mouse brain cholin (Ch) level after 1 day. It counts as functional, organism-based. The procedure, abridged: as §2
The subject of series [30] is Mus musculus. The experiment in a line: Effect of central administration on whole mouse brain cholin (Ch) level after 1 hr. It counts as functional, organism-based. Summed up:
as §2

The subject of series [31] is Mus musculus. Briefly: Effect of central administration on whole mouse brain 5-hydroxyindole-3-acetic acid (5-HIAA) level after 1 day. It counts as functional, organism-based. Summed up:
as §1

Series [32] has as its system Mus musculus. Briefly: Effect of central administration on whole mouse brain 5-hydroxyindole-3-acetic acid (5-HIAA) level after 1 week. It counts as functional, organism-based. The procedure, abridged:
as §1

The subject of series [33] is Mus musculus. The experiment in a line: Effect of central administration on whole mouse brain cholin (Ch) level after 1 week. It counts as functional, organism-based. The procedure, abridged: as §2
In series [34] the test system is Mus musculus. The experiment in a line: Effect of central administration on whole mouse brain 3,4-di hydroxyphenylacetic acid (DOPAC) level after 1 week. It counts as functional, organism-based. The procedure, abridged:
as §1

The structures appear in SMILES notation.

Take `NCCc1c[nH]c2c1C(=O)C(=O)C=C2O`: the Level came to 147% with Mus musculus [1]; 104% with Mus musculus [2]; 153% in the series with Mus musculus [3]; 117% with Mus musculus [4]; 114% with Mus musculus [5]; 84% in the series on Mus musculus [6]. Moreover, the Level was 106% in the series on Mus musculus [7]; 80% in the series with Mus musculus [8]; 107% in the series on Mus musculus [9]; 72% in the series with Mus musculus [10]; 114% in the series with Mus musculus [12]; 112% with Mus musculus [13]. The Level came to 82% in the series on Mus musculus [14]; 65% in the series with Mus musculus [15]; 92% with Mus musculus [16]; 106% with Mus musculus [17]; 107% in the series on Mus musculus [18]; 57% in the series on Mus musculus [19]. The Level in the series with Mus musculus [20] came to 89%; with Mus musculus [21], 79%; in the series with Mus musculus [22], 100%; in the series on Mus musculus [23], 159%; in the series with Mus musculus [24] it was 54%; in the series with Mus musculus [25], 92%. In the series on Mus musculus [11], the LD50 came to 29.6 µg.
For `NCCc1c[nH]c2c1C(=O)C(O)=C(C1=C(O)c3[nH]cc(CCN)c3C(=O)C1=O)C2=O`, the Level came to 102% with Mus musculus [1]; 75% in the series on Mus musculus [26]; 82% in the series on Mus musculus [6]; 118% with Mus musculus [27]; 103% with Mus musculus [28]; 95% with Mus musculus [8]. Moreover, the Level in the series with Mus musculus [9] was determined as 123%; in the series with Mus musculus [12] it was 89%; with Mus musculus [15], 78%; with Mus musculus [29], 78%; in the series on Mus musculus [16], 97%; in the series on Mus musculus [30] it was 126%. Further, the Level is 76% in the series with Mus musculus [31]; 152% with Mus musculus [32]; 116% with Mus musculus [18]; 88% in the series with Mus musculus [20]; 85% with Mus musculus [21]; 83% in the series with Mus musculus [22]. Further, the Level is 115% with Mus musculus [33], 74% in the series on Mus musculus [24], 101% in the series with Mus musculus [34] and 85% with Mus musculus [25]. The same molecule displayed an LD50 with Mus musculus [11] of 25.4 µg.
`NCCc1c[nH]c2c(O)cc(O)cc12` displayed an LD50 with Mus musculus [11] of 51.8 µg.

Source of the values: ChEMBL document CHEMBL1126812, “Further insights into the molecular mechanisms of action of the serotonergic neurotoxin 5,7-dihydroxytryptamine” (J Med Chem, 1993).
